The source made the active and inactive calls.
Key:
Globohexaosylceramide = assay: Binding affinity to globo H antigen in human MCF7 cells using mouse sera induced by compound immunization and 14 days post fourth vaccination measured after 30 mins by FITC-conjugated antibody based flow cytometry; type: cell-based; details: time 14.0 day
How it was run: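 Immune sera from vaccinated mice were incubated with Globo H-positive MCF-7 human breast cancer cells. Binding of serum antibodies to the cells was measured by flow cytometry.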

Mus musculus [1] = assay: (§1) Induction of antigen-specific immunogenicity in pathogen free Balb/c mouse assessed as increase in IgG1 antibody titer production against modified Globo H antigen at 2 ug, IM administered 4 times at biweekly interval measured 14 days post fourth vaccination in presence of 2 ug glycolipid adjuvant C34 by ELISA; type: functional, organism-based; details: dose 2.0 µg, time 14.0 day
Mus musculus [2] = assay: as §1, with “native” for “modified”, “13” for “14”, “third” for “fourth”; type: functional, organism-based; details: dose 2.0 µg, time 13.0 day
How it was run: (§2)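 Six female Balb/c mice per group received CRM197 glycoconjugate (2 μg carbohydrate antigen) with C34 adjuvant (2 μg) intramuscularly, four times at two-week intervals. Pooled group sera were tested for IgG subclasses by ELISA on plates coated with the unmodified Globo H–BSA conjugate (G0-BSA).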

Mus musculus [3] = assay: as §1, with “native” for “modified”; type: functional, organism-based; details: dose 2.0 µg, time 14.0 day; how it was run: as §2
MCF7 = assay: Induction of complement-dependent cytotoxicity against human MCF7 cells assessed as increase in cell lysis using mouse sera induced by compound immunization and 14 days post fourth vaccination measured after 1 hr by LDH release assay; type: functional, cell-based; details: time 14.0 day
How it was run: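 Complement-dependent cytotoxicity on MCF-7 cells used pooled sera collected after the 4th vaccination, diluted 1:10. Percent lysis was read by LDH release, with three wells per measurement. Values are mean ± SEM of three independent experiments, compared by one-way ANOVA.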

Measured: Activity

C[C@@H]1O[C@@H](O[C@H]2[C@H](O[C@H]3[C@@H](O)[C@@H](CO)O[C@@H](O[C@H]4[C@@H](O)[C@@H](CO)O[C@H](O[C@@H]5[C@H](O)[C@@H](O)[C@H](O[C@H]6[C@H](O)[C@@H](O)[C@H](OCCCCCN)O[C@@H]6CO)O[C@@H]5CO)[C@@H]4O)[C@@H]3NC(=O)C(F)(F)F)O[C@H](CO)[C@H](O)[C@@H]2O)[C@@H](O)[C@H](O)[C@@H]1O
active: all assays above

C[C@@H]1O[C@@H](O[C@H]2[C@H](O[C@H]3[C@@H](O)[C@@H](CO)O[C@@H](O[C@H]4[C@@H](O)[C@@H](CO)O[C@H](O[C@@H]5[C@H](O)[C@@H](O)[C@H](O[C@H]6[C@H](O)[C@@H](O)[C@H](OCCCCCN)O[C@@H]6CO)O[C@@H]5CO)[C@@H]4O)[C@@H]3NC(=O)C(F)F)O[C@H](CO)[C@H](O)[C@@H]2O)[C@@H](O)[C@H](O)[C@@H]1O
active: all assays above

CC(=O)N[C@H]1[C@H](O[C@H]2[C@@H](O)[C@@H](CO)O[C@H](O[C@@H]3[C@H](O)[C@@H](O)[C@H](O[C@H]4[C@H](O)[C@@H](O)[C@H](OCCCCCN)O[C@@H]4CO)O[C@@H]3CO)[C@@H]2O)O[C@H](CO)[C@H](O)[C@@H]1O[C@@H]1O[C@H](CO)[C@H](O)[C@H](O)[C@H]1O[C@@H]1O[C@@H](C)[C@@H](O)[C@@H](O)[C@@H]1O
not listed: MCF7
active: all other assays above

Source: ChEMBL document CHEMBL5136962, “Synthesis and immunological evaluation of N-acyl modified Globo H derivatives as anticancer vaccine candidates” (RSC Med Chem, 2021)
